High-throughput results: PubChem BioAssay, several laboratories
TRPML3 agonist – activates the human TRPML3 channel | Q8TDD5 | HEK293 TRPML3-YFP, Fluo-8 calcium fluorescence; 100% = the carbachol control signal | activation, % at 3 µM | 220,000 compounds, 0.29% hits | AID 1448;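 active means activation above its plate's cutoff, the mean activation of the plate's test wells plus 3 SD, cut at about 12% in these data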;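 further: 0% = DMSO only wells and 100% = carbachol wells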
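Test system: TRPML3-YFP stable HEK293 cells. Doses: single point at 3 µM. Incubation: dye loading 1 h 37 °C then 30 min ambient, 125 s read. Signal: Fluo-8 calcium dye fluorescence, ex 470-495, em 515-575 nm. Measure: percent activation from peak-to-basal fluorescence ratio, scaled between DMSO and carbachol.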
OXTR potentiate – human OXTR potentiation; P30559; CHO-OTR cells, Fluo-8 calcium fluorescence, potentiator mode; 0% = oxytocin EC15, 100% = EC100; activation, % at 3 µM; 320,000 compounds, 0.061% hits;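 active means activation above that plate's cutoff, the mean activation of tested compounds plus 3 SD, cut at about 6.6% in these data, passing the limit was not always enough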;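 further: 100% uses oxytocin at 75 nM as the full agonist control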
Target sequence (P30559 whole entry, looked up): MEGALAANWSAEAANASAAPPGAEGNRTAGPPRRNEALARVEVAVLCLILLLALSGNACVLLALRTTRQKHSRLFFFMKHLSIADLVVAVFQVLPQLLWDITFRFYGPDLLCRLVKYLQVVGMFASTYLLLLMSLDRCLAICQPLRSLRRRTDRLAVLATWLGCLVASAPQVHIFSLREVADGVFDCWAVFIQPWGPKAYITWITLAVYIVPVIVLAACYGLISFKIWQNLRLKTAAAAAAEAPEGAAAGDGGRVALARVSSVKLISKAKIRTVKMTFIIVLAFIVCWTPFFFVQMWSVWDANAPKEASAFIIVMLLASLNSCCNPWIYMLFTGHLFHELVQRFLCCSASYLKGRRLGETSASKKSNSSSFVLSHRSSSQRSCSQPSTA
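Material: CHO-OTR cells, human receptor; compound dosing: single dose, 3.0 µM nominal final compound concentration; schedule: 6 min compound pre-incubation at room temperature, 100 s kinetic read; measured by: kinetic Fluo-8 calcium fluorescence; read-out basis: % activation vs EC15 and EC100 oxytocin; controls: EC15 oxytocin alone as 0%, 75 nM oxytocin as 100%; replicates: singlicate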
CRFR2-BP ag – CRF-BP/CRF-R2 complex agonism; HEK293 CRF-R2/CRF-BP, calcium dye fluorescence (FLIPR); percent of saturating CRF peptide response; activation, % at 13.2 µM; 350,000 compounds, 0.46% hits;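 active means activation of at least 50%, plus an integration ratio under a set limit after plate pattern correction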;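 further: plate controls were neutral control wells without compound for no effect and CRF at EC100 for full effect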
V1aR counter – V1a receptor agonism, counter-screen for OXTR agonists; CHO-V1R cells, Fluo-8 calcium fluorescence, agonist mode; 0% DMSO, 100% 3 nM vasopressin; activation, % at 3 µM; 320,000 compounds, 0.25% hits; AID 2797;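 active means activation above the mean activation of all tested compounds plus 3 SD, per screening run, cut at about 20% in these data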;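 further: signal is peak over basal fluorescence ratio across a 100 second FLIPR read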
OXTR ag – human OXTR agonism; CHO-OTR cells, Fluo-8 calcium fluorescence; normalized: DMSO 0%, oxytocin 100%; P30559; activation, % at 3 µM; 320,000 compounds, 0.32% hits;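 active means activation above the mean of all tested compounds plus 3 SD, cutoff set per screening run, cut at about 20% in these data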;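 further: peak over basal fluorescence ratio from a 100 s FLIPR kinetic read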
TRPN1 ag – agonists of zebrafish TRPN1 channel; AID 1424; HEK293 zebrafish TRPN1-YFP, Fluo-8 calcium fluorescence; 100% = response to 87 µM carbachol; 220,000 compounds, 0.18% hits; activation, % at 3 µM;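 active means activation above its plate's cutoff, the mean activation of test wells on that plate plus 3 SD, cut at about 19% in these data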;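 further: 0% = DMSO alone and 100% = 87 µM carbachol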
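Material: zebrafish TRPN1-YFP in HEK293 cells; Doses: single test compound dose, 3 µM nominal, 0.3% DMSO; Timing: dye loading 1 h at 37 °C, then 30 min room temperature; Technique: intracellular calcium fluorescence with Fluo-8; Benchmarks: high carbachol 87 µM, low DMSO alone.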
TRPN1 ag 2 – zebrafish TRPN1 agonism as TRPML3 agonist counter-screen; shares compounds with TRPML3 agonist; HEK293 zebrafish TRPN1-YFP, Fluo-8 calcium fluorescence; scaled: carbachol wells 100%, DMSO wells 0%; activation, % at 3 µM; 310 compounds, 10% hits;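 active means mean activation over replicates above a set limit taken from the earlier TRPN1 channel primary screen, cut at about 19% in these data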;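 further: 100% = carbachol and 0% = 0.3% DMSO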
TRPML3 ag conf – confirmation of human TRPML3 channel agonists | shares compounds with TRPML3 agonist | HEK293 TRPML3-YFP, Fluo-8 calcium fluorescence; 100% set by carbachol, 0% by DMSO | activation, % at 3 µM | 310 compounds, 80% hits | AID 1526;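 active means activation above a set limit derived from the earlier primary screen, cut at about 12% in these data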
* marks the source's active call; other numbers are inactive results; nt = no result shown. Hits are enriched below; roughly 0.83% of the tested compounds scored in any of these assays.

SMILES	TRPML3 agonist	OXTR potentiate	CRFR2-BP ag	V1aR counter	OXTR ag	TRPN1 ag	TRPN1 ag 2	TRPML3 ag conf
O=C(Cc1ccc(Cl)c(Cl)c1)Nc1ccccc1N1CCOCC1	51*	-3	0	0	0	0	1	67*
O=C1C2C3C=CC(C3)C2C(=O)N1c1ccc(N2CCN(c3ccccn3)CC2)c([N+](=O)[O-])c1 (configuration not stated)	16*	-8	2	15	16	9	9	21*
Cc1ccc(C)c(N/C(N)=N/c2nc(C)cc(C)n2)c1	21*	-18	37	26*	21*	36*	nt	nt
CCCSc1nc2sc3c(c2c(=O)[nH]1)CCN(Cc1ccccc1)C3	4	-8	44	6	5	3	nt	nt
Cc1ccsc1C1NC(=O)c2c(sc3c2CCN(C)C3)N1 (configuration not stated)	0	-7	65*	3	3	1	nt	nt
COc1cccc(CN(CC2CCCO2)S(=O)(=O)c2ccc(S(=O)(=O)N(C)C)cc2)c1 (configuration not stated)	14*	-2	-2	0	-1	0	1	17*
Cc1noc(C)c1COc1ccccc1C(=O)NC(C)c1ccc(Cl)cc1 (configuration not stated)	nt	-11	0	0	-2	nt	nt	nt
CN(CC(=O)Nc1ccccc1Cl)C(=O)c1cc(C2CC2)nn1-c1ccccc1	nt	-4	-2	1	-2	nt	nt	nt
CSc1nsc(/C=C/Nc2cccc(Cl)c2)c1C#N	40*	-26	-1	0	1	1	0	14*
CC1CC(C)(C)CC2(C1)NC(=O)N(CC(=O)N1CCN(S(=O)(=O)c3ccc(F)c(F)c3F)CC1)C2=O (configuration not stated)	nt	nt	1	nt	nt	nt	nt	nt
NC1=NC2OC(CO)C(O)C2O1 (configuration not stated)	nt	nt	-1	nt	nt	nt	nt	nt
CCS(=O)(=O)c1nn2c(N)c(/C=C3/C=CC(=O)C(OC)=C3)c(=O)nc2s1	0	-3	33	1	3	1	nt	nt
CC(=O)Nc1cccc(-n2nnc(SCC(=O)c3ccccc3)n2)c1	0	-1	-4	0	2	2	nt	nt
Cc1cc(C(C)(C)C)oc1C(=O)N(CC(=O)NC1CCCC1)Cc1ccccc1Cl	33*	-9	1	1	-1	3	2	34*
CCN(C1CCCCC1)S(=O)(=O)c1cc(C)ccc1OC	22*	-11	-1	-1	-2	-1	-2	35*
CCSC1=N/C(=C\c2ccc3c(c2)OCO3)C(=O)S1	1	-12	4	0	-2	0	nt	nt
COC(=O)c1cc(-c2ccc(S(=O)(=O)N3CCCCC3)cc2)c(C(F)(F)F)s1	16*	-13	4	0	-3	0	-1	19*
O=C(Nc1nnc2n1CCS2)c1ccc(Br)o1	nt	-9	0	0	0	nt	nt	nt
CCC1CCCCN1CC(=O)c1c(C)[nH]c2ccc(OC)cc12 (configuration not stated)	1	-7	1	0	-1	0	nt	nt
N#Cc1ccsc1NC(=O)c1ccc2ncsc2c1	nt	nt	-1	nt	nt	nt	nt	nt
CCN(CC)c1ccc(/C=C2\SC(N)=NC2=O)cc1	nt	nt	27	nt	nt	nt	nt	nt
CCC1(c2ccc(F)cc2)NC(=O)N(CC(=O)Nc2ccccc2C)C1=O (configuration not stated)	nt	-10	13	9	18	nt	nt	nt
COc1ccc(/C=N\NC(=S)SCN2C(=O)C3CCC(C)(C2=O)C3(C)C)cc1 (configuration not stated)	39*	-11	-2	0	-2	-1	0	0
COc1cc(CNC2CCCC2)cc(Cl)c1OCc1ccc(F)cc1	1	-11	0	11	13	1	nt	nt
CCC1CCCCN1S(=O)(=O)c1ccccc1[N+](=O)[O-] (configuration not stated)	22*	-8	0	-1	-2	-1	0	22*
SMILES	TRPML3 agonist	OXTR potentiate	CRFR2-BP ag	V1aR counter	OXTR ag	TRPN1 ag	TRPN1 ag 2	TRPML3 ag conf
CCOc1cc(S(=O)(=O)NCCCN2CCOCC2)c(C)cc1C	nt	nt	-1	nt	nt	nt	nt	nt
O=c1c(Cl)c(Cl)cnn1Cc1nnc(-c2ccccc2Br)o1	18*	nt	157*	nt	nt	7	15	37*
COc1cccc(CNC(=O)c2cc(S(=O)(=O)N3CCCCC3)ccc2C)c1	nt	nt	0	nt	nt	nt	nt	nt
Cn1c(CNC(=O)c2ccc(Cl)cc2)nnc1SCC(=O)N1CCOCC1	nt	-10	2	0	0	nt	nt	nt
CC(=O)c1c(C)[nH]c(C(=O)NNC(=O)COc2cc(C)cc(C)c2)c1C	nt	nt	0	nt	nt	nt	nt	nt
Cc1ccc(S(=O)(=O)N(C)c2ccc(C)c([N+](=O)[O-])c2)cc1	69*	-5	-2	-1	-1	-2	-1	72*
CCOC(=O)c1sc(NC(=S)NC(=O)c2ccccc2)nc1C	1	-8	30	0	0	2	nt	nt
CCc1nc(CN(C)C(=O)C2CCC(=O)N(Cc3cccc(F)c3)C2)no1 (configuration not stated)	nt	-5	0	-1	0	nt	nt	nt
CC(=O)c1c(C)[nH]c(C(=O)CN2C(=O)NC(C)(c3ccc4c(c3)OCO4)C2=O)c1C (configuration not stated)	nt	-6	5	8	6	nt	nt	nt
COc1cc2oc3ccccc3c2cc1N(CC(=O)N1CCCCC1)S(=O)(=O)c1ccc(C)cc1	179*	-9	89*	2	-2	16	48*	147*
COC(=O)C1=C(C)N(Cc2ccccc2)C(=NCc2ccccc2)N[C@H]1c1ccccc1	nt	-10	4	7	18	nt	nt	nt
CCOc1ccc2c(c1)C(C)=CC(C)(C)N2S(=O)(=O)c1ccc(C)cc1	16*	nt	2	nt	nt	-1	-1	33*
CCC1(c2ccccc2)NC(=O)N(CC(=O)N2CCc3ccccc32)C1=O (configuration not stated)	nt	-12	7	4	11	nt	nt	nt
